The EC50 is the concentration needed to bring the measured effect to its halfway point. As usually defined, the MIC is the least concentration at which growth counts as inhibited. What is called CC50 is the concentration at which the toxic effect on the cells reaches its halfway point.

Data set [1] deals with Candida albicans. Briefly: Antimicrobial activity against Candida albicans ATCC 10231 after 24 hrs by twofold serial microdilution method. Format: functional, organism-based. (In general: Broth dilution looks for growth in wells or tubes with falling amounts of substance.)
For data set [2], the system named is Escherichia coli. Briefly: Antimicrobial activity against Escherichia coli NCTC 8196 after 18 hrs by twofold serial microdilution method. Format: functional, organism-based.
The subject of data set [3] is Coxsackievirus B5. The data set is described as follows: Antiviral activity against Human coxsackievirus B5 ATCC VR-29 infected in African green monkey Vero 76 cells assessed as reduction of virus-plaque formation after 3 days by crystal violet staining. Type of data set: functional, organism-based. The settings on record: Enterovirus B, ATCC VR-29, Vero, 72 h. In a few lines:
(§1)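 Plaque reduction: Vero-76 at 2x10^5 cells/well grown to confluent monolayers, infected 2 h at 50–100 PFU/well; after removing unadsorbed virus, overlay of D-MEM, 1% inactivated FBS, 0.75% methylcellulose with or without serial compound dilutions; 3 days at 37°C, fixed and stained with crystal violet in 50% ethanol, plaques counted; EC50 by linear regression.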

A short description of data set [4]: Antiviral activity against Bovine viral diarrhea virus 1-NADL ATCC VR-534 infected in MDBK cells assessed as protection against virus-induced cytopathogenicity after 3 to 4 days by MTT assay. Type of data set: functional, cell-based. The settings on record: Bovine viral diarrhea virus isolates and strains, ATCC VR-534, MDBK. A digest of the protocol:
(§2)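 Cells seeded in 96-well plates (BHK 5x10^4, MDBK 3x10^4 cells/well), grown overnight to confluence, infected at m.o.i. 0.01 (BHK for Reo-1, MDBK for BVDV); serial compound dilutions in maintenance medium with 0.5% inactivated FBS added after 1 h; viability by MTT after 3–4 days at 37°C; EC50 for 50% protection by linear regression.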
Background: Protection from cytopathic effect is a common read-out in antiviral testing.

Data set [5] has as its system Vaccinia virus. The data set is described as follows: Antiviral activity against Human Vaccinia virus ATCC VR-1549 infected in African green monkey Vero 76 cells assessed as reduction of virus-plaque formation after 3 days by crystal violet staining. Type of data set: functional, organism-based. The settings on record: Orthopoxvirus vaccinia, ATCC VR-1549, Vero, 72 h.

Data set [6] deals with Human alphaherpesvirus 1. Briefly: Antiviral activity against Human herpesvirus 1 KOS ATCC VR-1493 infected in African green monkey Vero 76 cells assessed as reduction of virus-plaque formation after 3 days by crystal violet staining. Type of data set: functional, organism-based. The note with it: Human alphaherpesvirus 1, KOS ATCC VR1493, Vero, 72 h. A digest of the protocol: as §1

For data set [7], the system named is Vesicular stomatitis virus. Briefly: Antiviral activity against Vesicular stomatitis virus ATCC VR 1540 infected in African green monkey Vero 76 cells assessed as reduction of virus-plaque formation after 2 days by crystal violet staining. The settings on record: ATCC VR 1540, Vero, 48 h. Format: functional, organism-based.
Data set [8] deals with Pseudomonas aeruginosa. The data set is described as follows: Antimicrobial activity against Pseudomonas aeruginosa ATCC 15442 after 18 hrs by twofold serial microdilution method. Type of data set: functional, organism-based.
The subject of data set [9] is Bordetella bronchiseptica. The data set is described as follows: Antimicrobial activity against Bordetella bronchiseptica ATCC 4617 after 18 hrs by twofold serial microdilution method. Format: functional, organism-based.
The subject of data set [10] is Escherichia coli. The data set is described as follows: Antimicrobial activity against Escherichia coli ATCC 10538 after 18 hrs by twofold serial microdilution method. Format: functional, organism-based.
For data set [11], the system named is Mycobacterium tuberculosis. Briefly: Antimycobacterial activity against drug-sensitive Mycobacterium tuberculosis Spec. 192. Format: functional. In a few lines:
(§3)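 Classical test-tube successive-dilution method in Youmans' modification of Proskauer and Beck liquid medium with 10% bovine serum. Inoculum came from 14-day cultures. DMSO stock was 10 mg/mL, diluted geometrically in medium. Tubes were incubated at 37 °C. Concentrations tested were 3.1, 6.2, 12.5, 25, 50 and 100 µg/ml. MIC is the minimum concentration inhibiting growth relative to compound-free tubes.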

Data set [12] deals with Human immunodeficiency virus 1. Briefly: Antiviral activity against HIV1 3B infected in human MT4 cells assessed as protection against virus-induced cytopathogenicity by MTT assay. Type of data set: functional, organism-based. The note with it: Human immunodeficiency virus 1, 3B.
Data set [13] relates to Mycobacterium tuberculosis. Briefly: Antimycobacterial activity against Mycobacterium tuberculosis H37Rv ATCC 25618. Type of data set: functional. A digest of the protocol:
as §3

Data set [14] concerns Mammalian orthoreovirus 1. The data set is described as follows: Antiviral activity against Reovirus type-1 ATCC VR-214 infected in BHK cells assessed as protection against virus-induced cytopathogenicity after 3 to 4 days by MTT assay. Format: functional, cell-based. The note with it: Mammalian orthoreovirus 1, ATCC VR-214, BHK. A digest of the protocol:
as §2

Data set [15] concerns Pseudomonas aeruginosa. Briefly: Antimicrobial activity against Pseudomonas aeruginosa NCTC 6749 after 18 hrs by twofold serial microdilution method. Type of data set: functional, organism-based.
The test system of data set [16] is Poliovirus 1. The data set is described as follows: Antiviral activity against Poliovirus type 1 ATCC VR-1562 infected in African green monkey Vero 76 cells assessed as reduction of virus-plaque formation after 2 days by crystal violet staining. The note with it: Enterovirus C, ATCC VR-1562, Vero, 48 h. Format: functional, organism-based.
The subject of data set [17] is Candida albicans. The data set is described as follows: Antimicrobial activity against Candida albicans ATCC 90028 after 24 hrs by twofold serial microdilution method. Type of data set: functional, organism-based.
Data set [18] can be described thus: Cytotoxicity against bovine MDBK cells assessed as cell viability after 48 to 96 hrs by MTT assay. Format: cell-based, Bos taurus. The settings on record: cattle.
A short description of data set [19]: Cytotoxicity against BHK cells assessed as cell viability after 48 to 96 hrs by MTT assay. Format: cell-based, Mesocricetus auratus. The settings on record: hamster. Background: Tetrazolium assays rely on reduction of a dye to a coloured formazan, in cell work by metabolically active cells.
A short description of data set [20]: Cytotoxicity against human MT4 cells. Type of data set: cell-based.
Data set [21] deals with Yellow fever virus. The data set is described as follows: Antiviral activity against Yellow fever virus 17D infected in BHK cells assessed as protection against virus-induced cytopathogenicity after 3 to 4 days by MTT assay. Type of data set: functional, cell-based.
Data set [22] has as its system Candida parapsilosis. The data set is described as follows: Antimicrobial activity against Candida parapsilosis ATCC 22019 after 24 hrs by twofold serial microdilution method. Type of data set: functional, organism-based.
Data set [23] concerns Pseudomonas aeruginosa. The data set is described as follows: Antimicrobial activity against Pseudomonas aeruginosa ATCC 27863 after 18 hrs by twofold serial microdilution method. Format: functional, organism-based.
Data set [24] has as its system Escherichia coli. The data set is described as follows: Antimicrobial activity against Escherichia coli ATCC 25922 after 18 hrs by twofold serial microdilution method. Type of data set: functional, organism-based.
Data set [25] is described as follows: Cytotoxicity against African green monkey Vero 76 cells assessed as cell viability after 48 to 96 hrs by crystal violet staining. Format: cell-based. The settings on record: chlorocebus sabaeus.
Data set [26] deals with CCRF-SB. The data set is described as follows: Cytotoxicity against human CCRF-SB cells after 96 hrs by MTT assay. Type of data set: functional. In a few lines: (§4)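 Leukaemia/lymphoma lines seeded at 1×10^5 cells/ml in RPMI-1640 with 10% FCS and penicillin/streptomycin; incubated with serial dilutions at 37°C, 5% CO2; viability by MTT after 96 h; value is concentration reducing proliferation by 50%, with untreated controls undergoing at least three rounds of multiplication.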

For data set [27], the system named is CCRF-CEM. Briefly: Cytotoxicity against human CCRF-CEM cells after 96 hrs by MTT assay. Format: functional. A digest of the protocol:
as §4

The test system of data set [28] is WIL2-NS. Briefly: Cytotoxicity against human WIL2-NS cells after 96 hrs by MTT assay. Type of data set: functional. In a few lines:
as §4

Values after ≈ are worked out from the molar mass of the structure shown. Active and inactive are the calls of the source. No cut-off for these calls is given here.

Turning to `CCCCc1ccc(NC(=S)Nc2cccc(C(F)(F)F)c2)c(C)c1`, the result in data set [1], in data set [2], in data set [8], in data set [9], in [10] and in data set [15] was inactive. Further, the result in data set [17], in data set [22], in data set [23] and in data set [24] was inactive. Also, the EC50 is above 18 µM in [3]; above 10 µM in data set [4]; above 18 µM in data set [5]; above 18 µM in [6]; above 18 µM in data set [7]; above 43 µM in [12]. In addition, the figures for the EC50 in [14], in data set [16] and in data set [21] were above 9 µM, above 18 µM and above 9 µM, respectively. The MIC in [11] was found to be 100 µg/mL (≈ 273 µM); in [13], 50 µg/mL (≈ 136 µM). Also, the CC50 in [18] came out at 10 µM; in data set [19], 9 µM; in data set [20], 43 µM; in [25] it was 18 µM.

With `COc1cccc2c1C(=O)c1c(O)c3c(c(O)c1C2=O)C[C@@](O)(C(=O)CO)C[C@@H]3O[C@H]1C[C@H](N)[C@H](O)[C@H](C)O1` [DOXORUBICIN], the results for the CC50 in data set [26], in data set [27] and in data set [28] were 30 nM, 20 nM and 20 nM, respectively.

These data come from ChEMBL document CHEMBL3616436, “Synthesis, cytotoxicity and antimicrobial activity of thiourea derivatives incorporating 3-(trifluoromethyl)phenyl moiety” (Eur J Med Chem, 2015).
